Data reported in ChEMBL document CHEMBL1154682, “Discovery of novel benzoxazinones as potent and orally active long chain fatty acid elongase 6 inhibitors” (J Med Chem, 2009).
Calls of active or inactive are those of the source. No cut-off for these calls is given here.

Key:
[1] = biological target: T1, Very long chain fatty acid elongase 6 (Mus musculus, UniProt Q920L5); assay: Inhibition of mouse ELOVL6 expressed in Pichia pastoris using palmitoyl-CoA by long chain fatty acyl-CoA elongation assay
T1 sequence (Q920L5 whole entry): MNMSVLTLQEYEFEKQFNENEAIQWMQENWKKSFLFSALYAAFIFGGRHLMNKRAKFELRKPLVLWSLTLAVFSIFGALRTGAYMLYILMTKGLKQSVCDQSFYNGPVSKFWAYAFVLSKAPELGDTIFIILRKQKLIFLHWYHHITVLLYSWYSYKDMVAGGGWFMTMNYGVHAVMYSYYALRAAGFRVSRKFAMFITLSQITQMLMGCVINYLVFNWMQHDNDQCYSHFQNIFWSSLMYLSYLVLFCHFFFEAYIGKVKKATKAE
Outline: (§1)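 Microsomes (3 μg) from Pichia pastoris SMD1168 expressing FLAG-tagged human or mouse ELOVL6 were incubated 1 h at 37 °C in 100 mM potassium phosphate pH 6.5 with 40 μM palmitoyl-CoA, 20 μM malonyl-CoA plus [14C]-malonyl-CoA, 500 μM NADPH, 200 μM BSA and 1 μM rotenone. DMSO was 1.0% final. After HCl hydrolysis, filter-retained 14C was counted. IC50 came from nonlinear regression on % of control.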

[2] = biological target: T1, Very long chain fatty acid elongase 6; assay: Inhibition of ELOVL6 in mouse H2.35 cells assessed as elongation index; type: cell-based
Outline: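 Subconfluent mouse hepatoma H2.35 cells were kept at 33 °C in DMEM with 200 nM dexamethasone and 4% FBS. Lipids were hydrolysed in NaOH at 70 °C, and fatty acids extracted and quantified by radio-HPLC. Elongation index = (C18:0 + C18:1) / (C16:0 + C16:1).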

[3] = biological target: T2, Very long chain fatty acid elongase 6 (Homo sapiens, UniProt Q9H5J4); assay: Inhibition of human ELOVL6 expressed in Pichia pastoris using palmitoyl-CoA by long chain fatty acyl-CoA elongation assay; outline: as §1
T2 sequence (Q9H5J4 whole entry): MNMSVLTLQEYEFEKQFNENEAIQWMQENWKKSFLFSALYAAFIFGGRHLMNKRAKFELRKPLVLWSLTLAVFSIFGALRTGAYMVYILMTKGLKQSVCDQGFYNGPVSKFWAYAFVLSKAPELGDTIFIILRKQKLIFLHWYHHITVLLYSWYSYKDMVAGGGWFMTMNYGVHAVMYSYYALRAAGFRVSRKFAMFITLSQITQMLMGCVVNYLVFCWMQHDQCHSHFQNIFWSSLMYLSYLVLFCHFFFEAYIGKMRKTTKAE

[4] = Plasma concentration in C57BL/6J mouse at 30 mg/kg, po after 8 hrs; type: ADME, organism-based; parameters: dose 30 mg/kg, route oral; conditions: read-out: Concentration_plasma
Outline: (§2)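 Male C57BL/6J mice were given a single oral gavage of 30 mg/kg in 0.5% methylcellulose suspension. Plasma was sampled at 2, 4, 8 and 24 h, deproteinized with ethanol containing internal standard, and assayed. Values are means of n = 3 animals.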

[5] = Plasma concentration in C57BL/6J mouse at 30 mg/kg, po twice daily after 3 days; type: ADME, organism-based; parameters: dose 30 mg/kg, route oral
Mus musculus [6] = assay: Reduction of elongation index of total fatty acids in C57BL/6J mouse plasma at 30 mg/kg, po twice daily for 3 days; type: functional, organism-based; parameters: dose 30 mg/kg
Outline: (§3)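 Male C57BL/6J mice received 30 mg/kg orally twice daily for 3 days. Liver and plasma were hydrolysed in NaOH/ethanol with C17:0 internal standard. Fatty acids were derivatized with 2-nitrophenylhydrazine and measured by HPLC-UV at 400 nm. Elongation index (C18/C16) was expressed as % of vehicle control. Six mice per group.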

[7] = Plasma concentration in C57BL/6J mouse at 10 mg/kg, po after 2 hrs; type: ADME, organism-based; parameters: dose 10 mg/kg, route oral
Outline: (§4)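 Male C57BL/6J mice were given a single oral gavage of 10 mg/kg in 0.5% methylcellulose suspension. Abdominal-vein blood and liver were taken 2 h after dosing. Liver was homogenized in PBS pH 7.4. Plasma and homogenate were deproteinized with ethanol containing internal standard before analysis.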

[8] = Oral bioavailability in Sprague-Dawley rat at 3 mg/kg; type: ADME, organism-based; conditions: in vivo
Outline: (§5)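 Male SD rats, single dose: iv 1 mg/kg in PEG400/EtOH/H2O 50/10/40 or oral gavage 3 mg/kg in 0.5% methylcellulose suspension. Plasma was sampled at multiple time points up to 24 h, deproteinized with ethanol containing internal standard, and assayed. Values are means of n = 3 animals. Bioavailability was taken from AUC0-∞ after iv versus po.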

[9] = Cmax in Sprague-Dawley rat at 1 mg/kg, iv and 3 mg/kg, po; type: ADME, organism-based; conditions: in vivo; outline: as §5
[10] = AUC (0 to infinity) in Sprague-Dawley rat at 1 mg/kg, iv and 3 mg/kg, po; type: ADME, organism-based; conditions: plasma; outline: as §5
[11] = Plasma concentration in C57BL/6J mouse at 30 mg/kg, po after 2 hrs; type: ADME, organism-based; parameters: dose 30 mg/kg, route oral; conditions: read-out: Concentration_plasma; outline: as §2
[12] = Unbound fraction in C57BL/6N mouse plasma; type: ADME, cell-free
Outline: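 Equilibrium dialysis was run with C57BL/6N mouse plasma adjusted to pH 7.4 and spiked with 1 μM compound, dialysed against PBS for 6 h at 37 °C. Both sides were analysed by LC-MS/MS. Unbound fraction = Cf/Cp × 100. Mean of n = 3.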

[13] = biological target: T3, Very long chain fatty acid elongase 3 (Mus musculus, UniProt O35949); assay: Inhibition of mouse ELOVL3
T3 sequence (O35949 whole entry): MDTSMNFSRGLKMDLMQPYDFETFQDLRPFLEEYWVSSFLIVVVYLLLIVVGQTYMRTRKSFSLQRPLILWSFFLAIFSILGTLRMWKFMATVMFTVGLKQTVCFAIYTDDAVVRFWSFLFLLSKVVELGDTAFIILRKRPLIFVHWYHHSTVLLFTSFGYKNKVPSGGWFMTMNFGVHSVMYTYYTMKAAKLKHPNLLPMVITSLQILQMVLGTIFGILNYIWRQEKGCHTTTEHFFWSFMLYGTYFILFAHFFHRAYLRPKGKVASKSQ
Outline: (§6)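 Microsomes were prepared from Pichia pastoris SMD1168 expressing FLAG-tagged human or mouse ELOVL. Incubation ran 1 h at 37 °C in 100 mM potassium phosphate pH 6.5 with 200 μM BSA, 500 μM NADPH, 1 μM rotenone, 20 μM malonyl-CoA plus [14C]-malonyl-CoA, and acyl-CoA: ELOVL1 and ELOVL3, 10 μM stearoyl-CoA; ELOVL2, 10 μM arachidonoyl-CoA; ELOVL5, 40 μM arachidonoyl-CoA. DMSO was 1.0% final. Products were acid-hydrolysed and filter-bound radioactivity counted.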

[14] = Plasma concentration in C57BL/6J mouse at 30 mg/kg, po after 4 hrs; type: ADME, organism-based; parameters: dose 30 mg/kg, route oral; conditions: read-out: Concentration_plasma; outline: as §2
[15] = Plasma concentration in C57BL/6J mouse at 1 mg/kg, po after 2 hrs; type: ADME, organism-based; parameters: dose 1 mg/kg, route oral
[16] = Drug level in C57BL/6J mouse liver at 10 mg/kg, po after 2 hrs; type: ADME, organism-based; parameters: dose 10 mg/kg, route oral; conditions: read-out: Drug uptake; outline: as §4
Mus musculus [17] = assay: Reduction of elongation index of total fatty acids in C57BL/6J mouse liver at 30 mg/kg, po twice daily for 3 days; type: functional, organism-based; parameters: dose 30 mg/kg; outline: as §3
[18] = biological target: T4, Very long chain fatty acid elongase 5 (Homo sapiens, UniProt Q9NYP7); assay: Inhibition of human ELOVL5; outline: as §6
T4 sequence (Q9NYP7 whole entry): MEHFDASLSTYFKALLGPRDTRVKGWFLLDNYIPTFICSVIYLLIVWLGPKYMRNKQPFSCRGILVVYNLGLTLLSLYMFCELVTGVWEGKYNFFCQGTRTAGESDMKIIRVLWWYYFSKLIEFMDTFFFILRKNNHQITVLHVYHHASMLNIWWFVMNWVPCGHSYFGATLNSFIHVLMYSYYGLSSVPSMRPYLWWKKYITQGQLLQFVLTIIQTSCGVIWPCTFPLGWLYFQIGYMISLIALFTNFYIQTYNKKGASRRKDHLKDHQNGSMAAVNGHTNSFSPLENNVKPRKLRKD

[19] = Half life in Sprague-Dawley rat at 1 mg/kg, iv; type: ADME, organism-based; parameters: dose 1 mg/kg, route intravenous; conditions: in vivo; outline: as §5
[20] = biological target: T5, Very long chain fatty acid elongase 1 (Homo sapiens, UniProt Q9BW60); assay: Inhibition of human ELOVL1; outline: as §6
T5 sequence (Q9BW60 whole entry): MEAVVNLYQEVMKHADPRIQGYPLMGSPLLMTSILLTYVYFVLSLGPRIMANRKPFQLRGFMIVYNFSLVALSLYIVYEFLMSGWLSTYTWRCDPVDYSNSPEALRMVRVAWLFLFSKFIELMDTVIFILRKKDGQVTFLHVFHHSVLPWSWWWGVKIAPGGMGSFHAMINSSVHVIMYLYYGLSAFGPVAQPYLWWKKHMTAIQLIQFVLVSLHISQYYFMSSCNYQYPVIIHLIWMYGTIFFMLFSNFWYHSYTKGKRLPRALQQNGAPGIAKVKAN

Mus musculus [21] = assay: Reduction of elongation index of liver lipids in C57BL/6J mouse at 1 mg/kg, po; type: functional, organism-based; parameters: dose 1 mg/kg
Outline: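 Male C57BL/6J mice were dosed orally in 0.5% methylcellulose. [1-14C]palmitic acid, 10 μCi/body, was given intraperitoneally 1 h later. Liver was taken 2 h after dosing and saponified in KOH/ethanol at 70 °C. Labelled fatty acids were quantified by radio-HPLC, with elongation index C18/C16 expressed as % of control. Four mice per treatment.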

[22] = Plasma clearance in Sprague-Dawley rat at 1 mg/kg, iv and 3 mg/kg, po; type: ADME, organism-based; outline: as §5
[23] = Volume of distribution at steady state in Sprague-Dawley rat at 1 mg/kg, iv; type: ADME, organism-based; parameters: dose 1 mg/kg, route intravenous; conditions: in vivo, read-out: Vdss; outline: as §5
[24] = biological target: T6, Very long chain fatty acid elongase 3 (Homo sapiens, UniProt Q9HB03); assay: Inhibition of human ELOVL3; outline: as §6
T6 sequence (Q9HB03 whole entry): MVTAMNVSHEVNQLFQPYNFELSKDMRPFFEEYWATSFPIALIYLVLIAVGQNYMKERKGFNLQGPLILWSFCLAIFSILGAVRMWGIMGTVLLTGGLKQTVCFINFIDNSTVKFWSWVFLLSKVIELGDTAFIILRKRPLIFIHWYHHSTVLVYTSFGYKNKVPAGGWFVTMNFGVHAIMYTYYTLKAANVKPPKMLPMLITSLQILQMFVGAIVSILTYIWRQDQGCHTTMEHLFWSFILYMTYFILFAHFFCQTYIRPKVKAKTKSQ

[25] = biological target: T7, Very long chain fatty acid elongase 2 (Homo sapiens, UniProt Q9NXB9); assay: Inhibition of human ELOVL2; outline: as §6
T7 sequence (Q9NXB9 whole entry): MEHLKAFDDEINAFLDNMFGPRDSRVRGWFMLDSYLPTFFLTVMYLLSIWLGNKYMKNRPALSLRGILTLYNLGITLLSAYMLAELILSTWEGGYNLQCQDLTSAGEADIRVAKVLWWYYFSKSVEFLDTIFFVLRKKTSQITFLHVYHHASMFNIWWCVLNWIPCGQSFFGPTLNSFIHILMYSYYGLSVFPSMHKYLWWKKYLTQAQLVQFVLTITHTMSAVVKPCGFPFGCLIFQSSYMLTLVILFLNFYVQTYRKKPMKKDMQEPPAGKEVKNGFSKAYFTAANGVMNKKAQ

O=C1Nc2ccc(-c3cn[nH]c3)cc2C(CNC(=O)c2ccc(F)cc2)(C(F)(F)F)O1 (single isomer, unassigned; (+))
IC50 [1]: 20 nM | IC50 [2]: 50 nM

O=C(Nc1ccc(F)cc1)OCC1(c2ccccc2)OC(=O)Nc2ccc(Cl)cc21 (stereo unspecified)
IC50 [3]: > 10000 nM

CC1(COC(=O)Nc2ccc(F)cc2)OC(=O)Nc2ccc(Cl)cc21 (stereo unspecified)
IC50 [3]: 1360 nM

O=C(Nc1ccc(F)cc1)OCC1(C(F)(F)F)OC(=O)Nc2ccc(Cl)cc21 (stereo unspecified)
IC50 [3]: 142 nM

CC(C)C1(COC(=O)Nc2ccc(F)cc2)OC(=O)Nc2ccc(Cl)cc21 (stereo unspecified)
IC50 [3]: 5030 nM

O=C1Nc2ccc(-c3ccn[nH]3)cc2[C@](CNC(=O)c2ccc(F)cc2)(C(F)(F)F)O1
concentration at 8 h [4]: 700 nM | concentration at 72 h [5]: > 540 nM | Activity (Mus musculus [6]): inactive | concentration at 2 h [7]: 660 nM | bioavailability [8]: 30% | Cmax [9]: 2400 nM | AUC(0-inf) [10]: 4.69 µM·h | concentration at 2 h [11]: 11700 nM | fraction unbound [12]: 0.107 | IC50 [13]: 19 nM | IC50 [1]: 14 nM | concentration at 4 h [14]: 3700 nM | concentration at 2 h [15]: 540 nM | concentration at 2 h [16]: 12500 nM | Activity (Mus musculus [17]): Active | IC50 [2]: 3.6 nM | IC50 [18]: > 10000 nM | half-life [19]: 1.9 h | IC50 [20]: 7000 nM | Activity (Mus musculus [21]): Active | clearance [22]: 11 mL/min/kg | Vd [23]: 0.7 L/kg | IC50 [24]: 130 nM | IC50 [25]: > 10000 nM

CCC1(COC(=O)Nc2ccc(F)cc2)OC(=O)Nc2ccc(Cl)cc21 (stereo unspecified)
IC50 [3]: 2260 nM
